TRPC4 inh – inhibitors of mouse TRPC4 channel; hit rate 0.39% among 300,000; B-score at 10 µM; HEK293 TRPC4beta/mu-opioid, DAMGO-evoked Fluo4 calcium flux; stronger effect = lower value; Q9QUQ5;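 active = B-score over 3 SD under the library average, no early fluorescence shift, positive overall ratio signal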
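System: stable TRPC4beta/mu-opioid receptor HEK293 cells; Dosing: single-point compound dosing; Measured by: Fluo4 Ca2+ flux fluorescence; Read-out basis: per-well B score of integrated baseline-normalized Fluo4 ratio.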
Kir21 inh – blocks the mouse Kir2.1 inward-rectifier potassium channel. B-score at 10 µM. AID 1672. HEK293-Kir2.1, FluxOR thallium flux fluorescence; stronger effect = lower value. hit rate 0.85% among 310,000. P35561;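 active = fluorescence ratio B-score at or below minus 3 SD of library scores, with starting-brightness B-score within 2 SD, cut at about -4.2 in these data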;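 also: channel flux triggered by added potassium and thallium sulfate stimulus; B-score of peak minus minimum fluorescence over baseline after thallium stimulus; more negative B-score means stronger Kir2.1 block with less thallium influx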
TRPC6 act – activates the mouse TRPC6 cation channel; hit rate 0.13% among 310,000; Q61143; B-score at 10 µM; HEK293-TRPC6 membrane potential dye fluorescence; stronger effect = higher value;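 active = B-score of the integrated fluorescence ratio above library mean plus 3 SD, and starting fluorescence ratio within library mean plus 5 SD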;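 also: higher score means more depolarization so channel activation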
Target sequence (Q61143 whole entry, looked up): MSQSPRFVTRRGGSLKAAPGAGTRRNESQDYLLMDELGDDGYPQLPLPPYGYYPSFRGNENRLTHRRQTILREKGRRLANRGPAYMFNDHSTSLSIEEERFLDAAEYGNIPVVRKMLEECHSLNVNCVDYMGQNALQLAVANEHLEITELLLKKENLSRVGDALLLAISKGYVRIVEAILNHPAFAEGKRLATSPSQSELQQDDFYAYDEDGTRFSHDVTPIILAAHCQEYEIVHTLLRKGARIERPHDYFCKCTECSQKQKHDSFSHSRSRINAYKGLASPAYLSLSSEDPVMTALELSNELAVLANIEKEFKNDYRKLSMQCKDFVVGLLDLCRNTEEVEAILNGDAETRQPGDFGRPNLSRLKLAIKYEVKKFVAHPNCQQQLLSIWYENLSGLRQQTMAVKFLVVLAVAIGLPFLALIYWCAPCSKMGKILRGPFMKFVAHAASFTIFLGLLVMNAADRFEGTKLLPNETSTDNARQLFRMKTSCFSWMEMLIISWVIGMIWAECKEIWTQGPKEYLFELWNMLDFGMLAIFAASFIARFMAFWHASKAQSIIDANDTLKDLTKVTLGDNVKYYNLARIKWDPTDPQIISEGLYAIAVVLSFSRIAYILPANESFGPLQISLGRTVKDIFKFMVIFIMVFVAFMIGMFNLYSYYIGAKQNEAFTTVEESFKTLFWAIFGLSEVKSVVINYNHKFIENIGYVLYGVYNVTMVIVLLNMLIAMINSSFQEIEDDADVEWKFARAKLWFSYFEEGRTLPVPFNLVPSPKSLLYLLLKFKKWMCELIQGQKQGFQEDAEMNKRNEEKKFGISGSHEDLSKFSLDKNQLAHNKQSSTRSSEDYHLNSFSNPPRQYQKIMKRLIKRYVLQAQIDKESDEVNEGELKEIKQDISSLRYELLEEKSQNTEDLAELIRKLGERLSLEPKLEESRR
TRPC4 potent – allosteric potentiators of mouse TRPC4 channel; Q9QUQ5; HEK293 TRPC4beta/mu-opioid, DAMGO EC20, Fluo-4 Ca2+ flux; stronger effect = higher value; B-score at 10 µM; hit rate 0.42% among 310,000; AID 2227;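 active = B-score of calcium response area above 5 SD of library B-scores, with initial fluorescence ratio within 5 SD of library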;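 also: B-score of integrated fluorescence ratio over time as area under calcium response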
TRPC4 agonist – opens the mouse TRPC4 cation channel; Q9QUQ5; HEK293 TRPC4beta/mu-opioid, Fluo4 calcium fluorescence; stronger effect = higher value; B-score at 10 µM; hit rate 0.49% among 310,000;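 active = B-score above 5 SD of library B-scores, and initial fluorescence ratio not above library mean plus 5 SD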;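 also: positive B-score marks a calcium rise read as TRPC4 activation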
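System – HEK293 cells stably co-expressing mouse TRPC4beta and mu-opioid receptor · Signal – Fluo4 calcium-sensitive dye fluorescence, kinetic, 1 Hz baseline · Benchmarks – buffer (low) and maximal DAMGO (high) · Read-out – B score of integrated fluorescence ratio per well · Incubation – dye loading 45 min room temperature, 110 s kinetic read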
TRPC6 inh – blocks the mouse TRPC6 cation channel; HEK293-TRPC6, membrane potential dye, ACh-evoked depolarization; stronger effect = lower value; B-score at 10 µM; Q61143; hit rate 1.1% among 310,000; AID 2553;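 active = B-score under library mean minus 3 SD, initial fluorescence not abnormally high, positive integrated signal ratio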;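 also: B-score derived from integrated fluorescence ratio over the kinetic read; more negative B-score means stronger inhibition of depolarization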
TRPC4 spec 2 – second selectivity test of TRPC6 inhibitors: effect on mouse TRPC4; HEK293 TRPC4/MOR, membrane potential dye fluorescence; channel activated by saturating DAMGO dose; inhibition, % at 10 µM; hit rate 42% among 920; shares compounds with TRPC6 inh;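 active = compounds whose fluorescence signal differed from control wells by over 3 SD, either direction, in both duplicate plates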
TRPC4 spec – mouse TRPC4 off-target activity of TRPC6 inhibitors; shares compounds with TRPC6 inh; HEK293 TRPC4/mu-opioid, membrane potential fluorescence; activity change, negative = inhibition, % at 10 µM; hit rate 61% among 920;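 active = rise or fall in signal beyond 3 SD of buffer-only wells in both replicate plates, either sign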;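 also: integrated kinetic ratio of fluorescence range over baseline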
HEK293 MPD ctr 2-1 – second check of TRPC6 inhibitor effects in parental HEK293 cells; shares compounds with TRPC6 inh; parental HEK293 membrane potential dye fluorescence; maximal acetylcholine challenge after compound addition; signal change vs control, % at 10 µM; hit rate 31% among 920; AID 2779;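 active = membrane potential signal moving either way by over 3 SD of the maximum-effect control, in both duplicate plates, meaning non-specific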
HEK293 MPD ctr-1 – checks TRPC6 inhibitor effects in parental HEK293 cells | shares compounds with TRPC6 inh | parental HEK293 membrane potential dye fluorescence | membrane potential signal change, % at 10 µM | hit rate 60% among 920;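 active = membrane potential signal shifting up or down by more than 3 SD of buffer-only wells, on both duplicate plates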
HEK293 MPD ctr-2 – checks TRPC6 modulator effects in parental HEK293 cells. membrane potential signal change, % at 10 µM. shares compounds with TRPC6 inh. AID 488924. hit rate 51% among 2,400. membrane potential dye fluorescence;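 active = membrane potential signal moves up or down beyond 5 SD from buffer-only wells, on both duplicate plates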
HEK293 MPD ctr 2-2 – second counter-screen for TRPC6 modulators: effect in parental HEK293 cells; shares compounds with TRPC6 inh; inhibition, % at 10 µM; membrane potential dye fluorescence; after compound, maximal acetylcholine stimulation; hit rate 14% among 2,400;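 active = membrane potential signal drops by more than 5 SD from the mean control signal, in both duplicate plates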;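 also: plate controls were acetylcholine ECmax control wells for no effect and buffer only wells for full effect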
TRPC4/MOR mod – mouse TRPC4 off-target activity of TRPC6 modulators | shares compounds with TRPC6 inh | HEK293 TRPC4/mu-opioid, membrane potential fluorescence | percent change from control (negative = decrease, positive = increase), % at 10 µM | hit rate 69% among 2,400 | AID 488927;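 active = membrane potential signal moved up or down beyond 5 SD of buffer control wells, in both duplicate plates, actives on both sides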;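 also: plate controls were assay buffer wells for no effect and DAMGO maximal-effect wells for full effect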
TRPC4 ctr inh 2 – second check of whether TRPC6 modulators also affect mouse TRPC4; HEK293 TRPC4/mu-opioid, membrane potential dye fluorescence; stimulated with maximal-effect DAMGO; inhibition, % at 10 µM; AID 488928; shares compounds with TRPC6 inh; hit rate 55% among 2,400;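 active = drop in membrane potential signal beyond 5 SD of the control wells in both duplicate plates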;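 also: TRPC4 counter screen for TRPC6 hits run under conditions tuned for TRPC6 not TRPC4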
TRPC6 inh conf – mouse TRPC6 inhibitor confirmation; shares compounds with TRPC6 inh; HEK293-TRPC6, membrane potential dye, ACh-evoked depolarization; inhibition, % at 10 µM; hit rate 43% among 3,300;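 active = fluorescence ratio falls more than 5 SD below the full-stimulation control mean, in both duplicate runs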;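 also: integrated fluorescence ratio of peak minus minimum over baseline after agonist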
TRPC6 act confirm – confirmation of mouse TRPC6 activators; shares compounds with TRPC6 inh; HEK293-TRPC6 membrane potential dye fluorescence, FDSS; activation, % at 10 µM; hit rate 11% among 2,800;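 active = ratio signal rise beyond 5 SD above unstimulated control wells' mean, seen in both duplicate runs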;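 also: plate controls were buffer EC0 wells for no effect and acetylcholine ECmax response for full effect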
An asterisk follows results filed as active; i = inactive; . = no result shown; + = active, no number. A selection: hits, their analogues and other compounds. The true share with any hit is near 2.9%.

SMILES	TRPC4 inh	Kir21 inh	TRPC6 act	TRPC4 potent	TRPC4 agonist	TRPC6 inh	HEK293 MPD ctr-2	HEK293 MPD ctr 2-2	TRPC4/MOR mod	TRPC4 ctr inh 2	TRPC6 inh conf	TRPC6 act confirm	others
O=C(NC(=O)c1ccc(F)cc1F)Nc1ccc(Cl)cc1	i	0.11	i	i	i	i	.	.	.	.	.	.
CC(OC(=O)CN1C(=O)c2ccccc2C1=O)C(=O)NC1CCCCC1C (stereo not drawn)	i	-0.79	i	i	i	i	.	.	.	.	.	.
CN1\C(=C/C=C/C=C/C=[N+](C)C)C(C)(C)c2ccccc21	i	-13*	i	i	i	-5.2*	533%*	i	-20%*	32%*	48%*	i
CN(Cc1cnn(C)c1)S(=O)(=O)c1cccc([N+](=O)[O-])c1	i	-0.35	i	i	i	i	.	.	.	.	.	.
CC1CCCN(C(=O)C2COc3ccccc3O2)C1 (stereo not drawn)	i	-0.03	i	i	i	-5*	i	i	8.5%*	i	49%*	.
Cc1cc(C)c2c(n1)nn1c(NCCCN(C)C)cc(C)nc21	i	-0.25	i	i	i	i	.	.	.	.	.	.
Cc1cccc(OCC(=O)Nc2ccc3oc(=O)ccc3c2)c1	i	-0.46	i	i	i	i	.	.	.	.	.	.
CC(C)(C)c1ccc(OCCCCCCN2CCNCC2)cc1	i	-0.23	i	i	i	-7.7*	.	.	.	.	61%*	i	TRPC4 spec 2=52%*;TRPC4 spec=-0.1%*;HEK293 MPD ctr 2-1=i;HEK293 MPD ctr-1=2.7%*
CN(C)CCCNc1c2c(nc3ccccc13)CCC2	i	-0.18	i	i	i	i	.	.	.	.	.	.
CC(=O)c1cccc(Nc2cc(C)nc3c(C)cc(C)cc23)c1	-6*	-2.2	i	i	i	-5.8*	-102%*	76%*	-22%*	65%*	56%*	i
CNc1c(NS(=O)(=O)c2ccc3c(c2)CCCC3)c(=O)oc2ccccc12	i	0	i	i	i	i	.	.	.	.	.	.
CCN(CC)CCNc1nc2cc(OC)c(OC)cc2c2nc(-c3ccccc3)nn12	i	0.96	i	i	i	-12*	.	.	.	.	76%*	i	TRPC4 spec 2=38%*;TRPC4 spec=-33%*;HEK293 MPD ctr 2-1=32%*;HEK293 MPD ctr-1=-384%*
NCCCCCc1nnc(SCc2cccc(Cl)c2)o1	i	-0.39	i	i	i	-6.8*	.	.	.	.	i	i	TRPC4 spec 2=i;TRPC4 spec=-0.3%*;HEK293 MPD ctr 2-1=i;HEK293 MPD ctr-1=0.8%*
CCN(CC)CC(O)Cn1c(-c2cccc(Cl)c2)nc2cc(C)c(C)cc21 (stereo not drawn)	i	-0.51	i	i	i	-6.5*	i	i	i	74%*	63%*	i
O=C(O)CC(NNC(=O)c1ccccc1)C(=O)Nc1cccc([N+](=O)[O-])c1 (stereo not drawn)	i	-0.52	i	i	i	i	.	.	.	.	.	.
O=[N+]([O-])c1cc([N+](=O)[O-])c2c(=Nc3ccccc3)n(-c3ccccc3)n(O)c2c1	i	-0.25	i	i	i	-7.2*	.	.	.	.	i	i	TRPC4 spec 2=50%*;TRPC4 spec=-13%*;HEK293 MPD ctr 2-1=i;HEK293 MPD ctr-1=-184%*
COc1cc(/C=C2/SC(=S)N(Cc3ccccc3)C2=O)cc(Cl)c1O	i	-5.3	76*	37*	174*	i	+	i	520%*	i	i	555%*
CCN(CC)CCOc1ccc(/C(=C(\Cl)c2ccccc2)c2ccccc2)cc1	i	-0.84	i	i	i	i	.	.	.	.	.	.
O=c1oc2ccccc2c(N2CCCCC2)c1CN1CCCCC1	i	2	i	i	i	-5.1*	106%*	i	26%*	i	i	.
CC(C)CC[n+]1ccccc1/C=C/c1ccc(N(C)C)cc1	i	-14	i	i	66*	-5.8*	719%*	113%*	115%*	i	68%*	.
CC1CCCN(CC(O)COC(c2ccccc2)c2ccccc2)C1 (stereo not drawn)	i	-0.67	i	i	i	i	.	.	.	.	.	.
CCN(C(=O)CSc1ncnc2sc(C)c(C)c12)C1CCS(=O)(=O)C1 (stereo not drawn)	i	-0.87	i	i	i	i	.	.	.	.	.	.
Cc1[nH]c2ccccc2c1CN1CCN(c2ccccn2)CC1	i	1.6	i	i	i	i	.	.	.	.	.	.
CCOC(=O)/C(=C/C=C1\Sc2cc(C)c(C)cc2N1CC)C(C)=O	i	-11	i	i	i	-5*	+	+	282%*	52%*	i	.
Cc1ccc(S(=O)(=O)c2c(C)nn(C(C)(C)C)c2OC(=O)CC(C)C)cc1	i	-0.67	i	i	i	i	.	.	.	.	.	.
O=C1CSC(=Nc2cccc(Cl)c2Cl)N1	i	0.88	i	i	i	i	.	.	.	.	.	.
CC(C)c1ccc2c(c1)C1(NN=C(c3ccccc3)S1)C(=O)N2 (stereo not drawn)	i	0.95	i	11*	i	-5.7*	-150%*	i	-33%*	75%*	46%*	i

Compound activity (PubChem)
